Peptide text beside a SMILES is read from it.
Key:
[1] = Oral bioavailability in Wistar rat at 10 mg/kg measured over 8 hrs by LC-MS method; assay type: ADME, organism-based; conditions: in vivo
[2] = Apparent permeability in RRCK cells at 8 uM at pH 7.4 incubated for 2 hrs by LC-MS/MS method; assay type: ADME, cell-based, Canis lupus familiaris, MDCKII-LE; conditions: dog, MDCK
[3] = Permeability in human Caco2 cells at 10 uM by LC-MS method; assay type: ADME, cell-based; conditions: caco-2, 10 µM
How it was run: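 Caco-2 monolayers; compound at 10 μM, cyclosporin A comparator at 30 μM; medium 0.05% DMSO in HEPES buffer, pH 7.4, 37 °C; apparent permeability in cm·s–1.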

[4] = Apparent permeability in RRCK cells at 8 uM at pH 7.4 incubated for 2 hrs by LC-MS/MS method relative to CSA; assay type: ADME, cell-based, Canis lupus familiaris; conditions: dog, mdckii-le, pH 7.4, 2 h
How it was run: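 RRCK monolayers (no active transporters); compound at 8 μM alongside cyclosporin A at 8 μM; medium 0.05% DMSO in HEPES buffer, pH 7.4, 37 °C; apparent permeability expressed in cm·s–1.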

[5] = Clearance in Wistar rat at 1 mg/kg, iv by LC-MS method; assay type: ADME, organism-based; set-up: dose 1 mg/kg, route intravenous; conditions: in vivo

| SMILES | bioavailability [1] | Papp at 2 h, 8 µM [2] | permeability [3] | fold change (FC) [4] | clearance [5] |
| --- | --- | --- | --- | --- | --- |
| CC(C)C[C@@H]1NC(=O)[C@H](CC(C)C)NC(=O)[C@H](CC(C)C)NC(=O)[C@H](CC(C)C)NC(=O)[C@H](CC(C)C)NC1=O (cyclo(LLLLL)) | 4% | 1.7 ×10⁻⁶ cm/s | permeable | – | – |
| CC(C)C[C@@H]1NC(=O)[C@H](CC(C)C)NC(=O)[C@H](CC(C)C)NC(=O)[C@H](CC(C)C)NC(=O)[C@H](CC(C)C)NC(=O)[C@H](CC(C)C)NC1=O | 17% | > 1 ×10⁻⁶ cm/s | permeable | 2 | 4.7 mL/min/kg |
| CC(C)C[C@@H]1NC(=O)[C@H](CC(C)C)NC(=O)[C@H](CC(C)C)NC(=O)[C@@H](CC(C)C)NC(=O)[C@H](CC(C)C)NC(=O)[C@H](CC(C)C)NC1=O | 9% | > 1 ×10⁻⁶ cm/s | permeable | 2 | 24.1 mL/min/kg |
